Measured values reported in ChEMBL document CHEMBL3580660, “Synthesis and Biological Evaluation of Novel Olean-28,13β-lactams as Potential Antiprostate Cancer Agents” (J Med Chem, 2015).
Activity calls are given as the source filed them. The rule behind the calls is not given here.

Assays:
DU-145 [1] = assay: Antiproliferative activity against human DU145 cells at 2 uM after 72 hrs by CCK8 assay; type: functional
In short: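 DU-145 screening at single concentration 2 μM for 72 h, proliferation by CCK-8 (cells 5 × 10^3/well in 10% FCS DMEM). Percent inhibition vs untreated, background-corrected; mean ± SD from three independent experiments.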

[2] = Antiproliferative activity against human WPMY-1 cells after 72 hrs by CCK8 assay; type: functional, cell-based; settings: WPMY-1, 72 h
In short: (§1)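 CCK-8 assay: DU-145, H460, Bxpc-3, BEL-7404 and nontumor WPMY-1 cells seeded at 5 × 10^3 cells/well in 10% FCS DMEM overnight, then exposed in triplicate to 0.041−10 μM for 72 h. CCK-8 added for final 30 min, absorbance 450 nm; inhibition relative to medium-only controls after background subtraction; IC50 as concentration giving 50% inhibition.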

DU-145 [3] = assay: Antiproliferative activity against human DU145 cells after 72 hrs by CCK8 assay; type: functional, cell-based; settings: DU-145, 72 h; in short: as §1
[4] = Antiproliferative activity against human H460 cells after 72 hrs by CCK8 assay; type: functional, cell-based; settings: NCI-H460, 72 h; in short: as §1
[5] = Antiproliferative activity against human Bel7404 cells after 72 hrs by CCK8 assay; type: functional, cell-based; settings: BEL-7404, 72 h; in short: as §1
[6] = Antiproliferative activity against human BxPC3 cells after 72 hrs by CCK8 assay; type: functional, cell-based; settings: BXPC-3, 72 h; in short: as §1

SMILES: CC1(C)CC[C@]23CC[C@@]4(C)[C@]5(C)CC[C@H]6C(C)(C)C(=O)C(C#N)=C[C@]6(C)C5=CC(=O)[C@@]4([C@@H]2C1)N(CCO)C3=O
- inhibition (DU-145 [1]): Active

SMILES: CCN1C(=O)[C@]23CCC(C)(C)C[C@H]2[C@]12C(=O)C=C1[C@@]4(C)C=C(C#N)C(=O)C(C)(C)[C@@H]4CC[C@@]1(C)[C@]2(C)CC3
- inhibition (DU-145 [1]): Active

SMILES: CCCCN1C(=O)[C@]23CCC(C)(C)C[C@H]2[C@]12C(=O)C=C1[C@@]4(C)C=C(C#N)C(=O)C(C)(C)[C@@H]4CC[C@@]1(C)[C@]2(C)CC3
- inhibition (DU-145 [1]): Active

SMILES: CC1(C)CC[C@]23CC[C@@]4(C)[C@]5(C)CC[C@H]6C(C)(C)C(=O)C(C#N)=C[C@]6(C)C5=CC(=O)[C@@]4([C@@H]2C1)N(C(C)(C)C)C3=O
- IC50 [2]: 9600 nM
- inhibition (DU-145 [1]): Active
- IC50 (DU-145 [3]): 960 nM
- IC50 [4]: 430 nM
- IC50 [5]: 1140 nM
- IC50 [6]: 660 nM

SMILES: CC1(C)CC[C@]23CC[C@@]4(C)[C@]5(C)CC[C@H]6C(C)(C)C(=O)C(C#N)=C[C@]6(C)C5=CC(=O)[C@@]4([C@@H]2C1)N(CCc1ccccc1)C3=O
- inhibition (DU-145 [1]): Active

SMILES: CC1(C)CC[C@]2(C(=O)n3ccnc3)CC[C@]3(C)[C@H](C(=O)C=C4[C@@]5(C)C=C(C#N)C(=O)C(C)(C)[C@@H]5CC[C@]43C)[C@@H]2C1
- IC50 [2]: 2090 nM
- IC50 (DU-145 [3]): 690 nM
- IC50 [4]: 420 nM
- IC50 [5]: 990 nM
- IC50 [6]: 1500 nM

SMILES: CCCCCCN1C(=O)[C@]23CCC(C)(C)C[C@H]2[C@]12C(=O)C=C1[C@@]4(C)C=C(C#N)C(=O)C(C)(C)[C@@H]4CC[C@@]1(C)[C@]2(C)CC3
- inhibition (DU-145 [1]): Active

SMILES: CCCN1C(=O)[C@]23CCC(C)(C)C[C@H]2[C@]12C(=O)C=C1[C@@]4(C)C=C(C#N)C(=O)C(C)(C)[C@@H]4CC[C@@]1(C)[C@]2(C)CC3
- inhibition (DU-145 [1]): Active

SMILES: CN1C(=O)[C@]23CCC(C)(C)C[C@H]2[C@]12C(=O)C=C1[C@@]4(C)C=C(C#N)C(=O)C(C)(C)[C@@H]4CC[C@@]1(C)[C@]2(C)CC3
- inhibition (DU-145 [1]): Active

SMILES: CC1(C)CC[C@]2(C(=O)NC3CCCCC3)CC[C@]3(C)[C@H](C(=O)C=C4[C@@]5(C)C=C(C#N)C(=O)C(C)(C)[C@@H]5CC[C@]43C)[C@@H]2C1
- inhibition at 2 µM (DU-145 [1]; DU-145, 72 h): 53%
